Data from ChEMBL document CHEMBL5303300, “EUbOPEN Chemogenomics Library - Multiplex” (2023).
“And” between values parts separate entries of the source, which are not always exact repeats. Equal entries are not always repeated.

Test system: HEK-293T
Experiment: Multiplex assay against HEK293T
Assay type: toxicity, cell-based
Conditions: human, number of replicates 2
Summary of the method: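 Live cells were stained at seeding with Hoechst33342, BioTracker Green Microtubule Cytoskeleton Dye, MitoTracker Red and Annexin V Alexa Fluor 680. Following compound addition, they were imaged on a CQ1 microscope at 37°C and 5% CO2 and gated by CellPathfinder machine learning into Hoechst high-intensity objects or normal cells, with normal cells split into healthy, pyknosed or fragmented nuclei and pyknosed cells into mitotic or apoptotic. Tubulin, mitochondrial-mass and membrane-permeability phenotypes are per cents of healthy-nucleus cells.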

[1] = 12 h, 1 µM, compound concentration 1 uM
[2] = 12 h, 10 µM, compound concentration 10 uM
[3] = 24 h, 1 µM, compound concentration 1 uM
[4] = 24 h, 10 µM, compound concentration 10 uM
[5] = 48 h, 1 µM, compound concentration 1 uM
[6] = 48 h, 10 µM, compound concentration 10 uM

## CS(=O)(=O)c1ccc(C(=O)Nc2ccc(F)c(COc3ccc(Br)cc3CNCCO)c2)c(Cl)c1.O=CO
[1]
  Population Apoptotic (%): 55% and 59%
  Population Healthy Nuclei (%): 78% and 76%
  Population Mitotic Cells (%): 44% and 40%
  Total Cell Count: 571 and 534
[2]
  Population Apoptotic (%): 71% and 70%
  Population Healthy Nuclei (%): 84% and 78%
  Population Mitotic Cells (%): 28% and 30%
  Total Cell Count: 446 and 461
[3]
  Population Apoptotic (%): 57% and 61%
  Population Healthy Nuclei (%): 79% and 77%
  Population Mitotic Cells (%): 42% and 38%
  Total Cell Count: 845 and 808
[4]
  Population Apoptotic (%): 72% and 81%
  Population Healthy Nuclei (%): 75%
  Population Mitotic Cells (%): 28% and 18%
  Total Cell Count: 456
[5]
  Population Apoptotic (%): 30% and 39%
  Population Healthy Nuclei (%): 79% and 83%
  Population Mitotic Cells (%): 69% and 60%
  Total Cell Count: 2082 and 1679
[6]
  Population Apoptotic (%): 82% and 80%
  Population Healthy Nuclei (%): 75%
  Population Mitotic Cells (%): 17% and 19%
  Total Cell Count: 675 and 612

## CNS(=O)(=O)c1ccc(N(C)C)c(Nc2ncnc3cc(OC)c(OC)cc23)c1
[1]
  Population Apoptotic (%): 51% and 45%
  Population Fragmented Nuclei (%): 3% and 2%
  Population Healthy Nuclei (%): 81% and 83%
  Population Hoechst High Intensity Objects (%): 5% and 8%
  Population Membrane Permeable-Phenotype (%): 2%
  Population Mitochondria Different-Phenotype (%): 17% and 12%
  Population Mitotic Cells (%): 48% and 54%
  Population Normal (%): 94% and 91%
  Population Pyknosed Nuclei (%): 14%
  Population Tubulin-Different-Phenotype (%): 37% and 34%
  Total Cell Count: 547 and 550
[2]
  Population Apoptotic (%): 47% and 54%
  Population Fragmented Nuclei (%): 2% and 3%
  Population Healthy Nuclei (%): 87% and 88%
  Population Hoechst High Intensity Objects (%): 7%
  Population Membrane Permeable-Phenotype (%): 2% and 1%
  Population Mitochondria Different-Phenotype (%): 26% and 24%
  Population Mitotic Cells (%): 52% and 45%
  Population Normal (%): 92%
  Population Pyknosed Nuclei (%): 9% and 8%
  Population Tubulin-Different-Phenotype (%): 59%
  Total Cell Count: 607
[3]
  Population Apoptotic (%): 45% and 47%
  Population Fragmented Nuclei (%): 5% and 7%
  Population Healthy Nuclei (%): 86% and 84%
  Population Hoechst High Intensity Objects (%): 7% and 6%
  Population Membrane Permeable-Phenotype (%): 3% and 1%
  Population Mitochondria Different-Phenotype (%): 4%
  Population Mitotic Cells (%): 54% and 52%
  Population Normal (%): 92% and 93%
  Population Pyknosed Nuclei (%): 8%
  Population Tubulin-Different-Phenotype (%): 13% and 17%
  Total Cell Count: 888 and 859
[4]
  Population Apoptotic (%): 53% and 62%
  Population Fragmented Nuclei (%): 3% and 5%
  Population Healthy Nuclei (%): 89% and 87%
  Population Hoechst High Intensity Objects (%): 8% and 11%
  Population Membrane Permeable-Phenotype (%): 1%
  Population Mitochondria Different-Phenotype (%): 16% and 20%
  Population Mitotic Cells (%): 46% and 37%
  Population Normal (%): 91% and 88%
  Population Pyknosed Nuclei (%): 7%
  Population Tubulin-Different-Phenotype (%): 51% and 49%
  Total Cell Count: 699 and 675
[5]
  Population Apoptotic (%): 18% and 9%
  Population Fragmented Nuclei (%): 13% and 11%
  Population Healthy Nuclei (%): 83% and 85%
  Population Hoechst High Intensity Objects (%): 7% and 8%
  Population Membrane Permeable-Phenotype (%): 5% and 3%
  Population Mitochondria Different-Phenotype (%): 0%
  Population Mitotic Cells (%): 81% and 90%
  Population Normal (%): 92% and 91%
  Population Pyknosed Nuclei (%): 3%
  Population Tubulin-Different-Phenotype (%): 5%
  Total Cell Count: 2132 and 1975
[6]
  Population Apoptotic (%): 20% and 37%
  Population Fragmented Nuclei (%): 11% and 8%
  Population Healthy Nuclei (%): 86% and 87%
  Population Hoechst High Intensity Objects (%): 12%
  Population Membrane Permeable-Phenotype (%): 3% and 2%
  Population Mitochondria Different-Phenotype (%): 2%
  Population Mitotic Cells (%): 80% and 62%
  Population Normal (%): 87%
  Population Pyknosed Nuclei (%): 2% and 4%
  Population Tubulin-Different-Phenotype (%): 39%
  Total Cell Count: 1182 and 985

## CC(C)NC(=O)[C@H]1CCC[C@H]1Nc1nc(Nc2ccc(C(=O)N(C)C3CCN(C)CC3)cc2)ncc1Cl
[1]
  Population Apoptotic (%): 64% and 57%
  Population Fragmented Nuclei (%): 3% and 1%
  Population Healthy Nuclei (%): 79% and 87%
  Population Hoechst High Intensity Objects (%): 7% and 8%
  Population Membrane Permeable-Phenotype (%): 4% and 2%
  Population Mitochondria Different-Phenotype (%): 17% and 15%
  Population Mitotic Cells (%): 35% and 42%
  Population Normal (%): 92% and 91%
  Population Pyknosed Nuclei (%): 16% and 10%
  Population Tubulin-Different-Phenotype (%): 60% and 58%
  Total Cell Count: 568 and 503
[2]
  Population Apoptotic (%): 47% and 56%
  Population Fragmented Nuclei (%): 3% and 2%
  Population Healthy Nuclei (%): 87% and 86%
  Population Hoechst High Intensity Objects (%): 8% and 7%
  Population Membrane Permeable-Phenotype (%): 4%
  Population Mitochondria Different-Phenotype (%): 29% and 30%
  Population Mitotic Cells (%): 52% and 43%
  Population Normal (%): 91% and 92%
  Population Pyknosed Nuclei (%): 9% and 10%
  Population Tubulin-Different-Phenotype (%): 88% and 87%
  Total Cell Count: 520 and 480
[3]
  Population Apoptotic (%): 64% and 61%
  Population Fragmented Nuclei (%): 5% and 6%
  Population Healthy Nuclei (%): 76% and 84%
  Population Hoechst High Intensity Objects (%): 9% and 10%
  Population Membrane Permeable-Phenotype (%): 2%
  Population Mitochondria Different-Phenotype (%): 9% and 5%
  Population Mitotic Cells (%): 35% and 38%
  Population Normal (%): 90% and 89%
  Population Pyknosed Nuclei (%): 17% and 8%
  Population Tubulin-Different-Phenotype (%): 43% and 37%
  Total Cell Count: 653 and 524
[4]
  Population Apoptotic (%): 52% and 54%
  Population Fragmented Nuclei (%): 3% and 4%
  Population Healthy Nuclei (%): 85% and 87%
  Population Hoechst High Intensity Objects (%): 6% and 9%
  Population Membrane Permeable-Phenotype (%): 6% and 3%
  Population Mitochondria Different-Phenotype (%): 16% and 18%
  Population Mitotic Cells (%): 47% and 45%
  Population Normal (%): 93% and 90%
  Population Pyknosed Nuclei (%): 11% and 7%
  Population Tubulin-Different-Phenotype (%): 74% and 81%
  Total Cell Count: 514 and 516
[5]
  Population Apoptotic (%): 68% and 45%
  Population Fragmented Nuclei (%): 9% and 8%
  Population Healthy Nuclei (%): 84% and 89%
  Population Hoechst High Intensity Objects (%): 9% and 10%
  Population Membrane Permeable-Phenotype (%): 3% and 1%
  Population Mitochondria Different-Phenotype (%): 1% and 2%
  Population Mitotic Cells (%): 31% and 54%
  Population Normal (%): 90% and 89%
  Population Pyknosed Nuclei (%): 5% and 2%
  Population Tubulin-Different-Phenotype (%): 22% and 20%
  Total Cell Count: 714 and 606
[6]
  Population Apoptotic (%): 47% and 53%
  Population Fragmented Nuclei (%): 8% and 10%
  Population Healthy Nuclei (%): 84% and 85%
  Population Hoechst High Intensity Objects (%): 10% and 11%
  Population Membrane Permeable-Phenotype (%): 3% and 4%
  Population Mitochondria Different-Phenotype (%): 5%
  Population Mitotic Cells (%): 52% and 46%
  Population Normal (%): 89% and 88%
  Population Pyknosed Nuclei (%): 6% and 4%
  Population Tubulin-Different-Phenotype (%): 67% and 70%
  Total Cell Count: 617 and 637
